According to ChEMBL document CHEMBL3414433, “Discovery and profiling of a selective and efficacious Syk inhibitor” (J Med Chem, 2015):
The source made the active and inactive calls. The rule behind the calls is not given here.

How the values were obtained:
Rattus norvegicus [1] = species: Rattus norvegicus; assay: Hepatotoxicity in rat assessed as single necrosis of hepatocytes measured for 4 weeks by GLP study; type: toxicity, organism-based, Hepatocyte; details: 672 h
[2] = Clearance in Beagle dog at 0.1 mg/kg, iv and 0.3 mg/kg, po; type: ADME, organism-based, Canis lupus familiaris; details: in vivo
Method in brief: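 One-in-one dosing in Beagle dogs: i.v. 0.1 mg/kg in NMP/PEG200 (3:7); p.o. 0.3 mg/kg in MC/water (0.5:99.5). Exposure values dose normalized.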

[3] = Drug uptake in blood of Lewis rat collagen-induced arthritis model at 30 mg/kg, po qd administered on day 15 post immunization measured at 24 hrs on day 18; type: ADME, organism-based; design: dose 30 mg/kg, route oral; details: read-out: Drug uptake
Method in brief: (§1)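 Collagen-arthritic Lewis rats given 3, 10 or 30 mg/kg p.o. once daily from day 15; blood levels measured on day 18 (third day of treatment) at 4, 8 and 24 h after dosing.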

[4] = biological target: Serine/threonine-protein kinase PAK 5 (Homo sapiens, UniProt Q9P286); assay: Competitive binding affinity to human PAK7
Sequence of Serine/threonine-protein kinase PAK 5 (Q9P286 whole entry): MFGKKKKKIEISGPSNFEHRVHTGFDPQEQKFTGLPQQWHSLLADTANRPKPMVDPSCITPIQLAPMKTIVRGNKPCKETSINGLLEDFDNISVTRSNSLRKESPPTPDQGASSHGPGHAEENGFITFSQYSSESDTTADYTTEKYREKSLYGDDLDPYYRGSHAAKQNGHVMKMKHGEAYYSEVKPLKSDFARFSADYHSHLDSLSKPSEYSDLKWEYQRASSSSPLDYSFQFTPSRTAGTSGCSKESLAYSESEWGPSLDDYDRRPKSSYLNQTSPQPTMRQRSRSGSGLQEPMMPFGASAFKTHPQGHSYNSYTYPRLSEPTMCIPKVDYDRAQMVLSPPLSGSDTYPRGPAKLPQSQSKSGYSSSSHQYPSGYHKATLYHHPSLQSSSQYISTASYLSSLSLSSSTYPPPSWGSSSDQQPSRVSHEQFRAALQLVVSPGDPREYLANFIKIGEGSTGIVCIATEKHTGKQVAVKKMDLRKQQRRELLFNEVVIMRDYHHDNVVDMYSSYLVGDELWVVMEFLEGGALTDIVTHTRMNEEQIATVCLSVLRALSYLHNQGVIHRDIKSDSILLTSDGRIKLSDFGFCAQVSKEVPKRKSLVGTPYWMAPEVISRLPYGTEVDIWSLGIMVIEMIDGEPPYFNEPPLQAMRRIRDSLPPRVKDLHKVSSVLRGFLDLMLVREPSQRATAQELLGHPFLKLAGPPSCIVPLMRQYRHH

[5] = biological target: STE20-like serine/threonine-protein kinase (Homo sapiens, UniProt Q9H2G2); assay: Competitive binding affinity to human SLK
Sequence of STE20-like serine/threonine-protein kinase (Q9H2G2 whole entry): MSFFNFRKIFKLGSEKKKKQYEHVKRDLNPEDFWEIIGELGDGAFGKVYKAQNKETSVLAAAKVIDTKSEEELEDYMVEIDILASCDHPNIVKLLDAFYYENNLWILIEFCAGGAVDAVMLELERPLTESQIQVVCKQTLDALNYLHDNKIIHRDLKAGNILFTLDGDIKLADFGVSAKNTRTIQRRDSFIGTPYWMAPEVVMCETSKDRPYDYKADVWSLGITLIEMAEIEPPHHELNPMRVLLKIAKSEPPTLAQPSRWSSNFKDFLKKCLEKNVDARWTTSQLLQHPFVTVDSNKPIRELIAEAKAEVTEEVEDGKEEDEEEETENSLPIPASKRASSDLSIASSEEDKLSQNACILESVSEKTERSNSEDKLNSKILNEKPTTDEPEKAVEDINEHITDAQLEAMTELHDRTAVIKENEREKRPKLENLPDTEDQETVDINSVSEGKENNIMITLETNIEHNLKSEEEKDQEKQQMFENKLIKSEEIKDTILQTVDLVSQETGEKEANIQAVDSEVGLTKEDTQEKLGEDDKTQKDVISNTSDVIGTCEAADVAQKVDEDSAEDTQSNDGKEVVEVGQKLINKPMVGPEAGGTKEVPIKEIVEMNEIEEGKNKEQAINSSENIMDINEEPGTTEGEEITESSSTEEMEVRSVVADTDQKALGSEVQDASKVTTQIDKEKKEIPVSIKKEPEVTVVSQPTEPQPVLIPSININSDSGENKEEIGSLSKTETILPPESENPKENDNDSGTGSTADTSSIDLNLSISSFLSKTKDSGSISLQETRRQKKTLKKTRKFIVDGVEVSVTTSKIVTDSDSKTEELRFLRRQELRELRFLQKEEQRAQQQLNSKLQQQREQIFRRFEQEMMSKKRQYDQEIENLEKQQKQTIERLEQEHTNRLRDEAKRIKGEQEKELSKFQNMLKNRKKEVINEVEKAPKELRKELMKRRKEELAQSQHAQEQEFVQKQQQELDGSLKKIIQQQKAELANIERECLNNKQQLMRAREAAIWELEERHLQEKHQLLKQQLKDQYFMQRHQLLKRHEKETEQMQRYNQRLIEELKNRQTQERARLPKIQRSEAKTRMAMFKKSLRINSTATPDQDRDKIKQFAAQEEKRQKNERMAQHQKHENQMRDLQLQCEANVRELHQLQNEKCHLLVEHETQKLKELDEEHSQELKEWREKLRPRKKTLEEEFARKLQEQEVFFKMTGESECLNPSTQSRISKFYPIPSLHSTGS

[6] = Volume of distribution at steady state in Beagle dog at 0.1 mg/kg, iv and 0.3 mg/kg, po; type: ADME, organism-based, Canis lupus familiaris; details: in vivo, read-out: Vdss
Method in brief: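 Beagle dogs dosed one-in-one. The i.v. dose was 0.1 mg/kg in NMP/PEG200 (3:7), and the p.o. dose was 0.3 mg/kg in MC/water (0.5:99.5). Blood levels were followed after each route.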

hERG (KCNH2) = hERG (KCNH2) (Homo sapiens, UniProt Q12809); assay: Inhibition of human ERG at 10 uM by manual patch clamp assay relative to control
Sequence of hERG (KCNH2) (Q12809 whole entry): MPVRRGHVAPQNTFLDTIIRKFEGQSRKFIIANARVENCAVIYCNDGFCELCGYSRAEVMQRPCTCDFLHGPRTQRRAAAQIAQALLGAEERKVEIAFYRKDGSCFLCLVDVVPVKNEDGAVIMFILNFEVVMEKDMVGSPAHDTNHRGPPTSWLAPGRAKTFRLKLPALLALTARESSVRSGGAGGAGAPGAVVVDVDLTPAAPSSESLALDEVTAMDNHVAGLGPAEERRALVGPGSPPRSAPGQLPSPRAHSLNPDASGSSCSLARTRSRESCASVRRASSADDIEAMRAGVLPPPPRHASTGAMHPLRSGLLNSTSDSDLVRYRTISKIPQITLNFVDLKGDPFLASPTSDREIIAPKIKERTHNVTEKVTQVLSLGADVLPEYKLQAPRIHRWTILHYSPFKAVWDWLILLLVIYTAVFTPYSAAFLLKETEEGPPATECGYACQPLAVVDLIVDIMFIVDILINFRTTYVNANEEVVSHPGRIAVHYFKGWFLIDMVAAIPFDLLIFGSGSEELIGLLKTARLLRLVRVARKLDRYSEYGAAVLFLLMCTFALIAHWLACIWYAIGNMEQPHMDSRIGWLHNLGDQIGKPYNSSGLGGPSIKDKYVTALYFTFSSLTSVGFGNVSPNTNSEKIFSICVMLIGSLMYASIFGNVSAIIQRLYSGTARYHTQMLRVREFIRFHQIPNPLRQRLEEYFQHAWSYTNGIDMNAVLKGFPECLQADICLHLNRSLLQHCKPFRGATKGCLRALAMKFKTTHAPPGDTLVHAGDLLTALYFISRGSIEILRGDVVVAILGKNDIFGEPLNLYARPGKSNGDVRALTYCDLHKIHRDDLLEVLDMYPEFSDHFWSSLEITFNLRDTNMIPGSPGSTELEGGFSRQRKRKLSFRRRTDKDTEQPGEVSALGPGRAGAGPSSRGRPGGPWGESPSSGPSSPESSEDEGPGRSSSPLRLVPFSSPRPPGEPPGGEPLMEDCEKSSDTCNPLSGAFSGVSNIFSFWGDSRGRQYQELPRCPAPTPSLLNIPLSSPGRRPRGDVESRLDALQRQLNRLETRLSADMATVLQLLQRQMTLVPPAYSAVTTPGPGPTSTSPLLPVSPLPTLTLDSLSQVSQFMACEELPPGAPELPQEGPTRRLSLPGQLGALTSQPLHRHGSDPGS

Rattus norvegicus [7] = assay: In vivo inhibition of Syk in Lewis rat assessed as reduction in FcgR-induced SLP76 phosphorylation in peripheral blood monocytes at 22 mg/kg, po measured after 4 hrs relative to vehicle-treated control; type: functional
Method in brief: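 Single oral dose of 22 mg/kg to Lewis rats; blood sampled at 2, 4 and 24 h after dosing for compound level and ex vivo FcγR-induced phospho-SLP76 in peripheral blood monocytes.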

[8] = Drug uptake in blood of Lewis rat collagen-induced arthritis model at 3 mg/kg, po qd administered on day 15 post immunization measured at 8 hrs on day 18; type: ADME, organism-based; design: dose 3 mg/kg, route oral; details: read-out: Drug uptake; method in brief: as §1
[9] = biological target: T1, Tyrosine-protein kinase ZAP-70 (Homo sapiens, UniProt P43403); assay: Inhibition of ZAP70 in anti-CD3 stimulated human Jurkat T cells assessed as SLP76 phosphorylation at Y128 preincubated for 30 mins followed by anti-CD3 stimulation measured after 2 mins by FACS analysis; type: cell-based
T1 sequence (P43403 whole entry): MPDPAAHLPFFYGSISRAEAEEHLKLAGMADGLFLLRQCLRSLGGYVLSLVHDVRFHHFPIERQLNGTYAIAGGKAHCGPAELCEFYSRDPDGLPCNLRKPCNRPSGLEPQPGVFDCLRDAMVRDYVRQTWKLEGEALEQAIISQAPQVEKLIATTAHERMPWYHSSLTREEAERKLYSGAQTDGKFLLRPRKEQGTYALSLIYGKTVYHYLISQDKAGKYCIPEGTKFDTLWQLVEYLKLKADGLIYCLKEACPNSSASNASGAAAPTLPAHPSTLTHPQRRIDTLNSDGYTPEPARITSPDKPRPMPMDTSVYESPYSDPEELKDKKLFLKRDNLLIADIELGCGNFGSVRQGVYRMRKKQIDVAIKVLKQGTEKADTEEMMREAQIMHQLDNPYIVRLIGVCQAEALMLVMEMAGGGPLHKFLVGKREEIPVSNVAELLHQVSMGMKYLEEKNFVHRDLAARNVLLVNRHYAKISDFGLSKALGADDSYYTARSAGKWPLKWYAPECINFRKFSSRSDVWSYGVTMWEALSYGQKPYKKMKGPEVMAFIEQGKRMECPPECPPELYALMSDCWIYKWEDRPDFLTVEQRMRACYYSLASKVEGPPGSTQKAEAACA
Method in brief: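 Jurkat T cells washed in RPMI/0.1% FCS, preincubated with compound 30 min at 37 °C, stimulated with anti-TCR OKT3 (30 μg/mL final) 2 min at 37 °C, fixed in 2% PFA, permeabilized in 90% methanol, stained anti-SLP76 pY128 80 min at RT; flow cytometry. IC50 from factor F = MFI × percent positive cells.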

Rattus norvegicus [10] = assay: Antiarthritic activity in Lewis rat collagen-induced arthritis model assessed as reversal of paw swelling at 3 to 30 mg/kg, po qd administered on day 15 post immunization measured after day 28; type: functional, organism-based
Method in brief: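 Collagen arthritis in female Lewis rats (porcine collagen day 0, boost day 7); swollen-joint rats randomized and given oral doses of 3, 10 or 30 mg/kg once daily, days 15–28. Swelling scored visually three times a week, per paw 0−3 metatarsal plus 0−3 ankle, composite 0−12 per rat; group means calculated.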

[11] = biological target: Mitotic checkpoint serine/threonine-protein kinase BUB1 (Homo sapiens, UniProt O43683); assay: Competitive binding affinity to human BUB1
Sequence of Mitotic checkpoint serine/threonine-protein kinase BUB1 (O43683 whole entry): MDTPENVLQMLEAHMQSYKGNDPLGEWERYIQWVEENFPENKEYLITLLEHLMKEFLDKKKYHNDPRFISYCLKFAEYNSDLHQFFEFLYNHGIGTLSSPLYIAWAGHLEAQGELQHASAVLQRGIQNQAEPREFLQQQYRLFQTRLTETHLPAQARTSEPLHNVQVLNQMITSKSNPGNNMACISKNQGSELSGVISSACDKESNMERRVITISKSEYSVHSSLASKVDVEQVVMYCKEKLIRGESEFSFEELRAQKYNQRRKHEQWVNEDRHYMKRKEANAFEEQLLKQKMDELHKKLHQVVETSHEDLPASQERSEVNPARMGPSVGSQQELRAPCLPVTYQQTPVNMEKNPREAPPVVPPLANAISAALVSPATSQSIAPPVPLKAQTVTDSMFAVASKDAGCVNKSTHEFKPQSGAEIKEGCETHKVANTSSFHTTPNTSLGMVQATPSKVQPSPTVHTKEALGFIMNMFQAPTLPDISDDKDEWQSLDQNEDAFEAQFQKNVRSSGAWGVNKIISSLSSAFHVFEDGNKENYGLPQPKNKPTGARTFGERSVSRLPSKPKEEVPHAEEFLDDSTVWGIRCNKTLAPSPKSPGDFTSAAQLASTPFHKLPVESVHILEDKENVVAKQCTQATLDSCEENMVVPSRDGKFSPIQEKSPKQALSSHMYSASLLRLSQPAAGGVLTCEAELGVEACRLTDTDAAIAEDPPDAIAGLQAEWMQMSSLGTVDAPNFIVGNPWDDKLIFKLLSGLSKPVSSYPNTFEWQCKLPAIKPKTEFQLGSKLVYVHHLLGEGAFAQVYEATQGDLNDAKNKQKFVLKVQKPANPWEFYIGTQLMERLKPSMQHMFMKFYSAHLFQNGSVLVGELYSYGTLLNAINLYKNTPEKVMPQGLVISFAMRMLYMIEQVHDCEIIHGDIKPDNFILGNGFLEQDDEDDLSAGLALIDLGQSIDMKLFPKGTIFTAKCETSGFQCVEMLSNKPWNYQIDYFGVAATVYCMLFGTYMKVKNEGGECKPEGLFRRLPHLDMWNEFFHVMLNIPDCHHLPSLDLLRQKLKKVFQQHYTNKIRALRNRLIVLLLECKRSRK

Rattus norvegicus [12] = assay: Antiarthritic activity in Lewis rat collagen-induced arthritis model assessed as reduction of inflammatory cell infiltration in hind paw at 3 to 30 mg/kg, po qd administered on day 15 post immunization measured after day 28 by Giemsa/safranin O staining-based assay; type: functional, organism-based
Method in brief: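 Female Lewis rats (140−160 g), arthritis induced by porcine collagen immunization (day 0) and boost (day 7); rats with swollen joints randomized, dosed orally once daily from day 15 to day 28. Hind paws taken on day 28, fixed in 10% buffered formalin for 48 h, decalcified over 16 days, paraffin-embedded; 3 μm sections stained with Giemsa and safranin O and scored.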

[13] = Drug uptake in blood of Lewis rat collagen-induced arthritis model at 3 mg/kg, po qd administered on day 15 post immunization measured at 4 hrs on day 18; type: ADME, organism-based; design: dose 3 mg/kg, route oral; details: read-out: Drug uptake; method in brief: as §1
[14] = biological target: Serine/threonine-protein kinase PAK 4 (Homo sapiens, UniProt O96013); assay: Competitive binding affinity to human PAK4
Sequence of Serine/threonine-protein kinase PAK 4 (O96013 whole entry): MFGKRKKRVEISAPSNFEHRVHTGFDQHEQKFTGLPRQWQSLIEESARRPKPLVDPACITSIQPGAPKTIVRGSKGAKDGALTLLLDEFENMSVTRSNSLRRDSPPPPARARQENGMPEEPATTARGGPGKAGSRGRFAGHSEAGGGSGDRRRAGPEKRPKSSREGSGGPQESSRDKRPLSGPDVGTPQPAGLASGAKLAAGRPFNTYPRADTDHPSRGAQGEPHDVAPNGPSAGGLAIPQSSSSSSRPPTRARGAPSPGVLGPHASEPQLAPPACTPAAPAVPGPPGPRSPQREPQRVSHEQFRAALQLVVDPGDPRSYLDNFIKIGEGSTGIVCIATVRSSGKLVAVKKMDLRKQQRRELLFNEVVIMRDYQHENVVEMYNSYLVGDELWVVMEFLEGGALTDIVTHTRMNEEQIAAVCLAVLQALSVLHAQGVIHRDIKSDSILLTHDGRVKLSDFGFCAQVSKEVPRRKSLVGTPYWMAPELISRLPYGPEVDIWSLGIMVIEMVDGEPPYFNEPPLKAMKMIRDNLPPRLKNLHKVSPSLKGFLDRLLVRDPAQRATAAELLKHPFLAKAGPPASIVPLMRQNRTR

clearance [2]: 11 mL/min/kg
concentration at 24 h [3]: 461 nM
Kd [4]: 12 nM
Kd [5]: 380 nM
Vd [6]: 6.8 L/kg
concentration at 8 h [8]: 65 nM
IC50 [9]: 2530 nM
Kd [11]: 240 nM
concentration at 4 h [13]: 126 nM
Kd [14]: 17 nM
Structure (SMILES): NC(=O)c1nnc(N[C@@H]2CCCC[C@@H]2N)nc1Nc1cccc2cc[nH]c12
Activity (Rattus norvegicus [1]): Toxic
inhibition at 10 µM (hERG (KCNH2)): 0%
inhibition in vivo at 22 mg/kg (Rattus norvegicus [7]): 85%
Activity (Rattus norvegicus [10]): Active
Activity (Rattus norvegicus [12]): Active
